ChEMBL document CHEMBL3046679, “Design, synthesis, and biological activities of arylmethylamine substituted chlorotriazine and methylthiotriazine compounds” (J Agric Food Chem, 2011)
The source made the active and inactive calls. The rule behind the calls is not given here.

Key:
Puccinia triticina [1] = experiment: Fungicidal activity against Puccinia triticina assessed as inhibition of disease development in compound treated leaf pieces at 200 ppm relative to untreated control (wheat-curative); assay type: functional
Outline: (§1)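 Curative wheat leaf-piece test against Puccinia triticina. Leaf pieces inoculated with spores first, then treated with formulated compound at 200, 60 or 20 ppm. Disease scored 3–9 days after inoculation as percent inhibition versus untreated controls. Values are the mean across replicates.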

Puccinia triticina [2] = experiment: Fungicidal activity against Puccinia triticina assessed as inhibition of disease development in compound treated leaf pieces at 200 ppm relative to untreated control (wheat-preventative); assay type: functional
Outline: (§2)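 Preventative leaf-piece test on host tissue (tomato, vine, wheat or barley). Formulated compound applied at 200, 60 and 20 ppm before spore inoculation. Disease scored 3–9 days after inoculation, depending on the pathogen, as percent inhibition of disease development versus untreated controls. Values are the mean across replicates.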

[3] = tested on: Blumeria graminis f. sp. tritici; experiment: Fungicidal activity against Blumeria graminis f. sp. tritici assessed as inhibition of disease development in compound treated leaf pieces at 200 ppm relative to untreated control (wheat-preventative); assay type: functional
Plasmopara viticola [4] = experiment: Fungicidal activity against Plasmopara viticola assessed as inhibition of disease development in compound treated leaf pieces at 200 ppm relative to untreated control (grapevine-preventative); assay type: functional; outline: as §2
Phytophthora infestans [5] = experiment: Fungicidal activity against Phytophthora infestans assessed as inhibition of disease development in compound treated leaf pieces at 200 ppm relative to untreated control (tomato-preventative); assay type: functional; outline: as §2
Uromyces viciae-fabae = experiment: Fungicidal activity against Uromyces viciae-fabae assessed as inhibition of mycelia growth at 100 ppm; assay type: functional, organism-based
Outline: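 Leaf-piece assay on bean at 100 ppm, with compound applied before spore inoculation and two replicates. Each well scored 99 for complete inhibition, 55 for partial and 0 for none; value is the mean score across replicates.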

Phytophthora infestans [6] = experiment: Fungicidal activity against Phytophthora infestans assessed as inhibition of mycelia growth at 200 ppm; assay type: functional, organism-based
Fusarium graminearum = experiment: Fungicidal activity against Fusarium graminearum assessed as inhibition of mycelia growth at 2 ppm; assay type: functional, organism-based
Outline: (§3)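 Mycelial growth test in 96-well plates: compound incorporated into artificial growth medium at 2 ppm, two replicates per rate. Each well scored 99 for complete, 55 for partial or 0 for no inhibition. Values are the mean across replicates; azoxystrobin and prochloraz used as positive controls.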

Alternaria solani [7] = experiment: Fungicidal activity against Alternaria solani assessed as inhibition of mycelia growth at 2 ppm; assay type: functional, organism-based; outline: as §3
Pythium dissimile = experiment: Fungicidal activity against Pythium dissimile assessed as inhibition of mycelia growth at 2 ppm; assay type: functional, organism-based; outline: as §3
Echinochloa crus-galli [8] = experiment: Herbicidal activity against Echinochloa crus-galli (barnyard grass) at 1.5 kg/ha postemergence treatment measured after 10 days by glasshouse test; assay type: functional; settings: post-emergence, 240 h
Outline: (§4)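 Glasshouse pre/postemergence test, each treatment in triplicate. Above-ground fresh weight measured 10 days after treatment. Result expressed as percent inhibition versus control, from 0 (no control) to 100 (complete control); glyphosate used as positive control.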

Brassica napus [9] = experiment: Herbicidal activity against Brassica napus (oilseed rape) at 1.5 kg/ha postemergence treatment measured after 10 days by glasshouse test; assay type: functional; settings: post-emergence, 240 h; outline: as §4
Echinochloa crus-galli [10] = experiment: Herbicidal activity against Echinochloa crus-galli (barnyard grass) at 1.5 kg/ha preemergence treatment measured after 10 days by glasshouse test; assay type: functional; settings: pre-emergence, 240 h; outline: as §4
Brassica napus [11] = experiment: Herbicidal activity against Brassica napus (oilseed rape) at 1.5 kg/ha preemergence treatment measured after 10 days by glasshouse test; assay type: functional; settings: pre-emergence, 240 h; outline: as §4
Alternaria solani [12] = experiment: Fungicidal activity against Alternaria solani assessed as inhibition of disease development in compound treated leaf pieces at 20 ppm relative to untreated control (tomato-preventative); assay type: functional; outline: as §2
Pyrenophora teres [13] = experiment: Fungicidal activity against Pyrenophora teres assessed as inhibition of disease development in compound treated leaf pieces at 20 ppm relative to untreated control (barley-preventative); assay type: functional; outline: as §2
Parastagonospora nodorum [14] = experiment: Fungicidal activity against Phaeosphaeria nodorum assessed as inhibition of disease development in compound treated leaf pieces at 20 ppm relative to untreated control (wheat preventative); assay type: functional; outline: as §2
Puccinia triticina [15] = experiment: Fungicidal activity against Puccinia triticina assessed as inhibition of disease development in compound treated leaf pieces at 20 ppm relative to untreated control (wheat-curative); assay type: functional; outline: as §1
Puccinia triticina [16] = experiment: Fungicidal activity against Puccinia triticina assessed as inhibition of disease development in compound treated leaf pieces at 20 ppm relative to untreated control (wheat-preventative); assay type: functional; outline: as §2
[17] = tested on: Blumeria graminis f. sp. tritici; experiment: Fungicidal activity against Blumeria graminis f. sp. tritici assessed as inhibition of disease development in compound treated leaf pieces at 20 ppm relative to untreated control (wheat-preventative); assay type: functional
Plasmopara viticola [18] = experiment: Fungicidal activity against Plasmopara viticola assessed as inhibition of disease development in compound treated leaf pieces at 20 ppm relative to untreated control (grapevine-preventative); assay type: functional; outline: as §2
Phytophthora infestans [19] = experiment: Fungicidal activity against Phytophthora infestans assessed as inhibition of disease development in compound treated leaf pieces at 20 ppm relative to untreated control (tomato-preventative); assay type: functional; outline: as §2
Alternaria solani [20] = experiment: Fungicidal activity against Alternaria solani assessed as inhibition of disease development in compound treated leaf pieces at 60 ppm relative to untreated control (tomato-preventative); assay type: functional; outline: as §2
Pyrenophora teres [21] = experiment: Fungicidal activity against Pyrenophora teres assessed as inhibition of disease development in compound treated leaf pieces at 60 ppm relative to untreated control (barley-preventative); assay type: functional; outline: as §2
Parastagonospora nodorum [22] = experiment: Fungicidal activity against Phaeosphaeria nodorum assessed as inhibition of disease development in compound treated leaf pieces at 60 ppm relative to untreated control (wheat preventative); assay type: functional; outline: as §2
Puccinia triticina [23] = experiment: Fungicidal activity against Puccinia triticina assessed as inhibition of disease development in compound treated leaf pieces at 60 ppm relative to untreated control (wheat-curative); assay type: functional; outline: as §1
Puccinia triticina [24] = experiment: Fungicidal activity against Puccinia triticina assessed as inhibition of disease development in compound treated leaf pieces at 60 ppm relative to untreated control (wheat-preventative); assay type: functional; outline: as §2
[25] = tested on: Blumeria graminis f. sp. tritici; experiment: Fungicidal activity against Blumeria graminis f. sp. tritici assessed as inhibition of disease development in compound treated leaf pieces at 60 ppm relative to untreated control (wheat-preventative); assay type: functional
Plasmopara viticola [26] = experiment: Fungicidal activity against Plasmopara viticola assessed as inhibition of disease development in compound treated leaf pieces at 60 ppm relative to untreated control (grapevine-preventative); assay type: functional; outline: as §2
Phytophthora infestans [27] = experiment: Fungicidal activity against Phytophthora infestans assessed as inhibition of disease development in compound treated leaf pieces at 60 ppm relative to untreated control (tomato-preventative); assay type: functional; outline: as §2
Alternaria solani [28] = experiment: Fungicidal activity against Alternaria solani assessed as inhibition of disease development in compound treated leaf pieces at 200 ppm relative to untreated control (tomato-preventative); assay type: functional; outline: as §2
Pyrenophora teres [29] = experiment: Fungicidal activity against Pyrenophora teres assessed as inhibition of disease development in compound treated leaf pieces at 200 ppm relative to untreated control (barley-preventative); assay type: functional; outline: as §2
Triticum aestivum = experiment: Phytotoxicity against Triticum aestivum (wheat) plant at 200 ppm; assay type: organism-based; settings: in vivo
Heliothis virescens = experiment: Insecticidal activity against Lepidoptera Heliothis virescens (tobacco budworm) assessed as mortality at 1000 ppm by leaf-disk assay; assay type: functional, organism-based
Outline: (§5)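 Leaf-disk assay at 1000 ppm, three replicates. Plates kept 5–9 days in controlled-environment cabinets. Mortality judged against untreated wells: 99 for significant mortality, 0 otherwise. Values are the mean of three; thiamethoxam and indoxacarb used as positive controls.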

Aphididae = experiment: Insecticidal activity against Aphididae (aphids) assessed as mortality at 1000 ppm by leaf-disk assay; assay type: functional, organism-based; outline: as §5

CSc1nc(NCc2cc(-c3ccccc3)no2)nc(NC(C)C)n1
inhibition at 200 ppm (Puccinia triticina [1]): 100% | inhibition at 200 ppm (Puccinia triticina [2]): 100% | inhibition at 200 ppm [3]: 70% | inhibition at 200 ppm (Plasmopara viticola [4]): 0% | inhibition at 200 ppm (Phytophthora infestans [5]): 0% | inhibition (Uromyces viciae-fabae): Active | inhibition (Phytophthora infestans [6]): inactive | inhibition (Fusarium graminearum): inactive | inhibition (Alternaria solani [7]): inactive | inhibition (Pythium dissimile): inactive | inhibition at 1500 g/ha (Echinochloa crus-galli [8]): 14.3% | inhibition at 1500 g/ha (Brassica napus [9]): 100% | inhibition at 1500 g/ha (Echinochloa crus-galli [10]): 37.6% | inhibition at 1500 g/ha (Brassica napus [11]): 33.1% | inhibition at 20 ppm (Alternaria solani [12]): 0% | inhibition at 20 ppm (Pyrenophora teres [13]): 0% | inhibition at 20 ppm (Parastagonospora nodorum [14]): 0% | inhibition at 20 ppm (Puccinia triticina [15]): 70% | inhibition at 20 ppm (Puccinia triticina [16]): 0% | inhibition at 20 ppm [17]: 0% | inhibition at 20 ppm (Plasmopara viticola [18]): 0% | inhibition at 20 ppm (Phytophthora infestans [19]): 0% | inhibition at 60 ppm (Alternaria solani [20]): 0% | inhibition at 60 ppm (Pyrenophora teres [21]): 0% | inhibition at 60 ppm (Parastagonospora nodorum [22]): 70% | inhibition at 60 ppm (Puccinia triticina [23]): 100% | inhibition at 60 ppm (Puccinia triticina [24]): 70% | inhibition at 60 ppm [25]: 70% | inhibition at 60 ppm (Plasmopara viticola [26]): 0% | inhibition at 60 ppm (Phytophthora infestans [27]): 0% | inhibition at 200 ppm (Alternaria solani [28]): 0% | inhibition at 200 ppm (Pyrenophora teres [29]): 0% | Activity (Triticum aestivum): Toxic | mortality (Heliothis virescens): inactive | mortality (Aphididae): inactive
